Screens (PubChem)
Hits are enriched below; roughly 1.9% of the tested compounds scored in any of these assays.
697 NFkB inh: inhibitors of PMA/ionomycin-induced NF-kB reporter, 697 cells, primary screen, B-cell NF-kB inhibitor project, cell-based, luminescence, uHTS | 697 B-cell NF-kB luciferase reporter, 16 h | inhibition, % at 4 µM | 0.33% of 330,000 active; in the data active means inhibition above about 35%
H9c2 TAG inh: inhibitors of triacylglycerol accumulation, primary screen, cell-based, uHTS, fluorescence, H9c2; H9c2 cells, Nile Red lipid (TAG) fluorescence; cells loaded with 200 µM oleic acid; inhibition, % at 12.5 µM; 0.66% of 230,000 active; AID 651582, 2012;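 active means pattern-corrected inhibition of lipid staining of at least 50% with the nuclear-stain viability signal not falling by more than 50%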
Jurkat NFkB inh: inhibitors of induced NF-kB luciferase reporter, primary screen, TCR NF-kB activation inhibitor project, cell-based, luminescence, uHTS. Jurkat, PMA/ionomycin-induced NF-kB luciferase reporter. inhibition, % at 4 µM. 0.53% of 330,000 active. AID 435003, 2010; in the data active means inhibition above about 50%
Hep lipid drop: inhibitors of hepatocyte lipid droplet formation, primary screen, imaging, high-throughput imaging, BODIPY stain; AML12 mouse hepatocytes, oleate lipid droplets; inhibition, % at 6.5 µM; 0.4% of 240,000 active;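 active means lipid droplet intensity inhibited by at least 50%, with more than 500 cells counted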
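System: AML12 hepatocytes (mouse). Probe or stimulus: oleic acid at 100 µM to induce lipid droplet formation. Times: overnight treatment with compound plus oleate. Detection: Image-based BODIPY and DAPI two-channel analysis. Evaluation: percent inhibition of filter-corrected integrated lipid droplet intensity per well.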
APP 5UTR inh: inhibitors of APP translation via 5'UTR reporter, primary screen, APP 5'UTR luciferase, SH-SY5Y cells; AID 1285, 2008; 0.82% of 190,000 active; SH-SY5Y APP 5'UTR-luciferase reporter, luminescence; inhibition, % at 2 µM;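 active means inhibition above a set limit, derived from the sample mean plus 3 SD, cut at about 45% in these data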
aSyn UTR inh: MLPCN primary screen, SNCA 5' untranslated region; alpha-synuclein 5'UTR reporter, inhibitor activity; inhibition, % (tested at 7.5 µM); 0.82% of 300,000 active; in the data active means inhibition above about 60%;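 further: H4 neuroglioblastoma cells stably carrying SNCA 5'UTR luciferase fusion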
H9c2 TAG conf: triacylglycerol accumulation inhibitors, retest, confirmation, cell-based, single concentration, Nile Red fluorescence, H9c2. 71% of 990 active. inhibition, % at 12.5 µM. H9c2 lipid accumulation; cells loaded with 200 µM oleic acid. shares compounds with H9c2 TAG inh. AID 651629, 2012;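 active means mean inhibition across replicates of 40% or more; inactive means mean inhibition below 40%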
Large screens that a line does not name were inactive (follow-up assays come after a bar, where shown).

COc1ccc(/C=N/NC(=O)c2c(C)nc3ccc(Br)cn23)cc1OC	none (no result: APP 5UTR inh)
CCC(CC)NCc1ccc2c(c1)c1ccccc1n2CC	H9c2 TAG inh 52 | H9c2 TAG conf inactive
Cc1cccc(NC(=O)c2nc[nH]c2C(=O)NCCCCCCNC(=O)c2[nH]cnc2C(=O)Nc2cccc(C)c2)c1	H9c2 TAG inh 76 (no result: Hep lipid drop, APP 5UTR inh, aSyn UTR inh) | H9c2 TAG conf inactive
Cc1cc(C[n+]2ncsc2N)c2ncccc2c1	none (no result: APP 5UTR inh)
CC(O)c1nc2ccccc2n1CCCOc1ccccc1 (stereo unspecified)	none (no result: APP 5UTR inh)
CCOc1ccc(/C=N/NC(=O)c2[nH]c3ccc(C)cc3c2C)cc1	none (no result: H9c2 TAG inh, APP 5UTR inh)
O=C(Nc1ccc(F)cc1)c1cc2ccccc2o1	none (no result: APP 5UTR inh)
Cc1ccc(NC(=O)CSc2nc3ccc(Nc4nc(N5CCOCC5)nc(N5CCOCC5)n4)cc3s2)cc1	H9c2 TAG inh 84 (no result: APP 5UTR inh, aSyn UTR inh) | H9c2 TAG conf 86
CCOc1ccc2nc(NC(=O)CN3CCC(n4nnc5cc(F)ccc54)CC3)sc2c1	H9c2 TAG inh 58 | H9c2 TAG conf 43
CCN1CCN(c2ncnc3c2cnn3-c2ccccc2)CC1	none (no result: Hep lipid drop)
O=C(Nc1cccc2ncccc12)c1ccc(F)cc1	none (no result: H9c2 TAG inh, APP 5UTR inh)
COc1cc2nc(NCCCN3CCN(C)CC3)n3nc(-c4ccccc4)nc3c2cc1OC	H9c2 TAG inh 61 (no result: APP 5UTR inh) | H9c2 TAG conf 41
O=C(COC(=O)c1cc([N+](=O)[O-])ccc1N1CCOCC1)Nc1ccc(Cl)cn1	H9c2 TAG inh 51 (no result: APP 5UTR inh) | H9c2 TAG conf inactive
Cc1nn(-c2ccccc2)c2nc(-c3ccccc3)cc(C(=O)N3CCOCC3)c12	none
CCn1ncc(/C=N/N=C2\CCC3C4CCc5cc(O)ccc5C4CCC23C)c1C (stereo unspecified)	H9c2 TAG inh 52 | H9c2 TAG conf 48
COC(=O)c1ccccc1NC(=O)Nc1cc(C)ccn1	none (no result: H9c2 TAG inh)
NC1=NC[C@H](Cc2ccccc2)N1CCc1cc(C(F)(F)F)cc(C(F)(F)F)c1	H9c2 TAG inh 55 (no result: APP 5UTR inh) | H9c2 TAG conf 46
CCOc1ccccc1/C=N/NC(=O)c1c(C)nc2ccc(Br)cn12	none (no result: H9c2 TAG inh, APP 5UTR inh)
CCC(=O)Nc1ccc2oc(-c3cccnc3)nc2c1	none (no result: APP 5UTR inh)
C=CC[C@@H](CC(=O)N(CCO)Cc1ccccc1)C(=O)N[C@H](COC(=O)[C@@H](CC=C)Cc1ccc(F)cc1)Cc1c[nH]c2ccccc12	H9c2 TAG inh 62 (no result: Hep lipid drop, APP 5UTR inh, aSyn UTR inh) | H9c2 TAG conf 63
CCN(CC)CCCNc1nc2cc(OC)c(OC)cc2c2nc(-c3ccccc3)nn12	H9c2 TAG inh 61 | H9c2 TAG conf inactive
Cc1cc(C)c(S(=O)(=O)NCc2nc3nc(C)cc(C)n3n2)c(C)c1	none (no result: APP 5UTR inh)
CC(C)(C)OC(=O)C[C@H]1C/C=C\C[C@H](CC(=O)NCCO)C(=O)NC[C@@H](c2ccccc2)OC1=O	none (no result: Hep lipid drop, APP 5UTR inh, aSyn UTR inh)
CC(/C=N/NC(=O)c1n[nH]c2c1CCC2)=C\c1ccccc1	H9c2 TAG inh 72, Hep lipid drop inconclusive, APP 5UTR inh 94 | H9c2 TAG conf inactive
CCC(C)NCC(=O)Nc1ccc(-c2nc3cc(NC(=O)CNC(C)CC)ccc3o2)cc1 (stereo unspecified)	H9c2 TAG inh 53 (no result: aSyn UTR inh) | H9c2 TAG conf inactive
CC1CCN(S(=O)(=O)c2ccc(S(=O)(=O)N3CCCC3)cc2)CC1	none (no result: H9c2 TAG inh, APP 5UTR inh)
CC1(C)Cc2cccc(OCC(=O)Nc3ccc(OCC(N)=O)cc3)c2O1	H9c2 TAG inh 66 | H9c2 TAG conf inactive
Cc1nn(-c2cccc(Cl)c2)c2nc(-c3ccncc3)cc(C(=O)N3CCOCC3)c12	H9c2 TAG inh 53 | H9c2 TAG conf 53
COCCCN1C(=O)C(CC(=O)NC2CCCCC2)CC(C(=O)N(C)C)=C1C (stereo unspecified)	none (no result: 697 NFkB inh, Jurkat NFkB inh, Hep lipid drop, APP 5UTR inh, aSyn UTR inh)
O=C(Nc1cccc2ncccc12)c1ccc(Cl)cc1	H9c2 TAG inh 71 (no result: APP 5UTR inh) | H9c2 TAG conf 75
CCSCc1nnc(SCC(=O)Nc2nccs2)n1CC	none
